Source: PubChem (several laboratories)
Sampled rows, rich in hits. Any-hit rate of the full collection: about 2.2%.
Wee1 stabilizer – blocks degradation of human Wee1 kinase; P30291; HeLa Luc-Wee1K328M stability, luciferase luminescence; 100% = proteasome inhibitor MG132 effect; reporter increase, % at 5 µM; hit rate 1.2% among 220,000; AID 1321;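 active means activation above the mean of all tested compounds plus 3 SD, set per screening run, cut at about 8.8% in these data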;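 further: cells exposed to compound for 20 h before luminescence read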
p97 ATPase inh – inhibitors of human p97 ATPase | inhibition, % at 8 µM | AID 1481 | recombinant p97 ATPase, Kinase-Glo ATP luminescence, 3 h | P55072 | hit rate 0.42% among 220,000; in the data active means inhibition above about 15%
Redox H2O2 prof – compounds producing H2O2 with reducing agent – biochemical, NIH compound library profiling, artefact control for MLSCN library redox annotation, primary screen | activation, % at 10 µM | DTT-dependent redox cycling H2O2, phenol red/HRP absorbance; 100% = 100 µM peroxide control, 0% = buffer | hit rate 0.03% among 200,000 | AID 878;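 active means activation of at least 50% relative to the plate's high and low controls in the primary single-dose screen; inactive means activation below 50%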;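 further: compound incubated with DTT at 0.8 mM final as the reducing agent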
RBBP9 inhibitor – human RBBP9 hydrolase inhibition. recombinant RBBP9, FP-Rh probe fluorescence polarization. inhibition, % at 7.94 µM. hit rate 0.2% among 220,000. O75884. AID 1515;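 active means inhibition above the campaign mean of all tested compounds plus 3 SD, cut at about 14% in these data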
Target sequence (O75884 whole entry, looked up): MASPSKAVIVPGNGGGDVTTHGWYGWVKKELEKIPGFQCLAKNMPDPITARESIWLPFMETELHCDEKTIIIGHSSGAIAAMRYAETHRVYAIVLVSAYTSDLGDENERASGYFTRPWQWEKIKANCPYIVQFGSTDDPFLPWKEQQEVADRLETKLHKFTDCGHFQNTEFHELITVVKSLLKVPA
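Controls: DMSO-treated enzyme wells and wells lacking RBBP9 | Material: RBBP9 protein | Technique: Fluorescence polarization | Replication: Single well per compound, no replicates | Buffer or medium: Tris-NaCl-Pluronic buffer, pH 8.0 | Timing: 30 min compound preincubation, 45 min probe labeling, 25 °C | Read-out basis: Percent inhibition from mP, scaled between DMSO and no-protein wells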
Arbovirus inh – blocks arbovirus infection; arbovirus infection cell-based antiviral screen; inhibition, % at 10 µM; hit rate 0.37% among 200,000; AID 1251; in the data active means inhibition above about 30%
PKD1 kinase inh – inhibitors of human PKD1 kinase. Q15139. inhibition, % (no concentration beside the values). AID 797. PKD1 kinase fluorescence polarization assay. hit rate 0.056% among 200,000; in the data active means inhibition above about 50%
A number is an active result; 0 = inactive; - = no result shown.

SMILES | Wee1 stabilizer | p97 ATPase inh | Redox H2O2 prof | RBBP9 inhibitor | Arbovirus inh | PKD1 kinase inh
CCCN1C=CC(=C/C=C(\C#N)C(=O)OCC)C=C1 | 11.8 | 0 | 0 | 0 | 0 | 0
COc1cccc(-c2nc(SCC(=O)Nc3nc(-c4ccccc4)c(C)s3)[nH]c(=O)c2C#N)c1 | 0 | 0 | 0 | 0 | 58 | 0
CCCC(=O)OC1CCS(=O)(=O)c2sccc21 (stereo unspecified) | 0 | 0 | 0 | 0 | 0 | 0
CCC(C(=O)NC1CCCC1)N(C(=O)Cn1nnc(-c2ccc(C)o2)n1)c1cnc2ccccc2c1 (stereo unspecified) | 9.8 | 0 | 0 | 0 | 0 | 0
CN(C#N)c1nc(Cl)nc(Nc2cccc(Cl)c2)n1 | 0 | 15 | 0 | 0 | 0 | 0
CCCCN1C(=O)NC(NC(=O)C2CC2)(C(F)(F)F)C1=O (stereo unspecified) | 0 | 0 | 0 | 0 | 0 | 0
O=C(NCc1ccc(F)cc1)C1CCC(=O)N1C1CCCCC1 (stereo unspecified) | 10.4 | 0 | 0 | 0 | 0 | 0
Brc1ccc(-c2ccc(/C=N/Nc3nc4ccccc4[nH]3)o2)cc1 | 0 | 0 | 0 | 0 | 0 | 0
COc1ccc(N2CCN(C(=O)c3cc(=O)[nH]c4ccccc34)CC2)cc1 | 0 | 0 | 0 | 0 | 0 | 0
CCOC(=O)c1c(O)c2c(n(Cc3ccco3)c1=O)CCCC2 | 0 | 0 | 0 | 0 | 31 | 0
O=C(Nc1ccccc1N1CCOCC1)c1ccc(Cl)nc1 | 0 | 0 | 0 | 0 | 0 | 0
COc1ccc(/C=C2/C(=O)N(CC3CCCO3)C(=S)N2C)c(OC)c1 (stereo unspecified) | 0 | 0 | 0 | 0 | 51.9 | 0
Cc1ccc2nc(/C(C#N)=C\c3ccc(N4CCOCC4)o3)[nH]c2c1 | 9.4 | 0 | 0 | 0 | 0 | 0
CC(C)c1nnc(NC(=O)c2cccc(NC(=O)C(F)(F)F)c2)s1 | 0 | 0 | 0 | 0 | 0 | 0
CN(C)c1ccc(/C=N/N2CCN(c3ccccn3)CC2)cc1 | 0 | 0 | - | 0 | - | -
CCN(CC)S(=O)(=O)c1cccc(N=Nc2c(O)c3ccccc3oc2=O)c1 | 0 | 0 | - | 0 | - | -
COc1ccc(NC(=O)/C(Cl)=C(/Cl)S(=O)(=O)Cc2ccccc2)cn1 | 0 | 0 | 0 | 0 | 0 | 0
S=C(NC1CCCCC1)N1CCCCC1 | 0 | 0 | - | 0 | - | -
CCOc1ccccc1C(=O)N[C@H](C(=O)Nc1nc2c(s1)CCCC2)C(C)C | 0 | 0 | 0 | 0 | 0 | 0
CC(=O)NS(=O)(=O)c1cccnc1Nc1ccc(Cl)cc1 | 0 | 0 | 0 | 0 | 0 | 0
Cc1cccn2c(=O)c(/C=C(\C#N)C(=O)NC3CCS(=O)(=O)C3)c(N3CCC(C)CC3)nc12 (stereo unspecified) | 0 | 0 | 0 | 0 | 0 | 0
Cc1ccc(N2CN(Cc3ccco3)CNC2=S)c(C)c1 | 0 | 0 | 0 | 0 | 0 | 0
CC/C(C)=N/NC(=S)NCc1ccco1 | 0 | 0 | 0 | 0 | 0 | 0
O=C(CN(CC1CCCO1)C(=O)CCC(=O)Nc1ccccn1)NCC1CCCO1 (stereo unspecified) | 0 | 0 | 0 | 0 | 0 | 0
C=CCc1cc(/C=C/c2nc(O)c([N+](=O)[O-])c(=O)[nH]2)cc(OC)c1O | 9.0 | 0 | 0 | 0 | 0 | 0
SMILES | Wee1 stabilizer | p97 ATPase inh | Redox H2O2 prof | RBBP9 inhibitor | Arbovirus inh | PKD1 kinase inh
COC(=O)Nc1ccc(S(=O)(=O)N2CCC(C(=O)N(C)C3CCCCC3)CC2)cc1 | 0 | 0 | 0 | 0 | 30 | 0
CCN(c1ccccc1)S(=O)(=O)c1cc(NC(=O)CSc2n[nH]c(=O)[nH]c2=O)ccc1Cl | 9.2 | 0 | - | 0 | - | -
Cc1ccc(CNC(=O)c2cc3c(-c4ccc(Cl)cc4)nn(C)c3s2)o1 | 9.6 | 0 | 0 | 0 | 0 | 0
Cc1ccc2nc(/C(C#N)=C\c3cc(C)n(-c4cccc([N+](=O)[O-])c4)c3C)[nH]c2c1 | 0 | 0 | 0 | 0 | 0 | 0
Oc1c(C=C2N=c3ccccc3=N2)sc(=S)n1-c1ccccc1 | 0 | 0 | 0 | 0 | 0 | 0
O=C(CN1CCCCCC1)Nc1ccc(S(=O)(=O)N2CCOCC2)cc1 | 9.6 | 0 | 0 | 0 | 0 | 0
O=C(O)CC(c1ccc(Cl)cc1)N1C(=O)CCC1=O (stereo unspecified) | 0 | 0 | 0 | 0 | 0 | 0
Cc1ccc(-c2csc(N/N=C/c3ccco3)n2)c(C)c1 | 9.6 | 0 | 0 | 0 | 0 | 0
Cc1cc2ncc(C(=O)Nc3ccsc3C(=O)O)c(C)n2n1 | 0 | 0 | 0 | 0 | 0 | 0
Cc1ccc(-c2[nH]ncc2/C=N/n2c(COc3ccccc3)nc3ccccc3c2=O)cc1 | 0 | 0 | 0 | 0 | 0 | 0
Cc1ccc(-c2csc(NC(=O)C3=NN(c4ccccc4)C(=O)CC3)n2)cc1 | 0 | 0 | 0 | 0 | 67 | 0
COc1ccc(NC(=O)c2cc3cccc(OC)c3oc2=Nc2ccc(C(=O)O)cc2)cc1OC | 0 | 0 | 0 | 0 | 31.5 | 0
COc1ccc(S(=O)(=O)N/N=C(/C)c2cccc(NC(=O)c3ccccc3Cl)c2)cc1 | 0 | 0 | 0 | 0 | 37 | 0
CC1(C)Cc2ccccc2-c2n[nH]c(=S)n21 | 9.5 | 0 | 0 | 0 | 0 | 0
COc1ccc(/C=N/NC(=O)c2ccncc2)cc1Cn1nc([N+](=O)[O-])c(Br)c1C | 0 | 0 | 0 | 0 | 0 | 0
CC(C)C[C@@H]1NC(=O)[C@H](Cc2ccc(O)cc2)NC(=O)c2cc([N+](=O)[O-])cc(I)c2NCCC[C@@H](C(N)=O)NC1=O | 0 | 15.5 | 0 | 0 | 0 | 0
COc1ccc(C)cc1NC(=O)C1COc2ccccc2O1 (stereo unspecified) | 0 | 0 | 0 | 0 | 50 | 0
O=C(NNC(=O)c1nn(-c2ccc(F)cc2)ccc1=O)c1ccccc1Cl | 0 | 0 | - | 0 | - | -
O=C(O)c1ccccc1CSc1ccccn1 | 0 | 0 | 0 | 0 | 32 | 0
COc1ccc(/C=N/NC(=O)CCn2cnc(-c3ccccc3)c2-c2ccccc2)cc1OC | 10.6 | 0 | 0 | 0 | 0 | 0
COc1ccc(OC)c(/C=N\NC(=O)CC(=O)NCCc2ccccc2)c1 | 0 | 0 | 0 | 0 | 31 | 0
CCOC(=O)CSc1n[nH]c(NC(=O)CC)n1 | 10.2 | 0 | 0 | 0 | 0 | 0
O=C(Nc1ccc(S(=O)(=O)N2CCOCC2)cc1)c1cc(-c2ccccc2O)n[nH]1 | 10.2 | 0 | - | 0 | - | -
COCCN(CCOC)S(=O)(=O)c1ccc(C(=O)Nc2nnc(C3CC3)o2)cc1 | 9.4 | 0 | 0 | 0 | 0 | 0
CC(C)(C)[C@H]1C=C(C(=O)N2CCN(Cc3ccc4c(c3)OCO4)CC2)O[C@@H](OCc2ccc(CO)cc2)C1 | 0 | 0 | 0 | 0 | 0 | 0
COc1cc(C(=O)Nc2sc(C)c(C)c2C(=O)O)cc(OC)c1OC | 0 | 0 | 0 | 0 | 44.4 | 0
Cc1sc(NC(=O)CSc2nc(O)cc(=O)[nH]2)nc1-c1ccccc1 | 0 | 0 | 0 | 0 | 0 | 0
CC(C)CCN1CCN(Cc2ccc(Sc3nncn3C)o2)CC1CCO (stereo unspecified) | 0 | 0 | 0 | 0 | 0 | 0
CCc1ccc2c(COC(=O)c3n[nH]c4ccccc34)cc(=O)oc2c1 | 0 | 0 | 0 | 0 | 0 | 0
